In ChEMBL document CHEMBL3526099, “Metabolism of triethylenetetramine and 1,12-diamino-3,6,9-triazadodecane by the spermidine/spermine-N(1)-acetyltransferase and thialysine acetyltransferase” (Drug Metab Dispos, 2013):
Blank lines part the entries; values can stand above or below the molecule they belong to.

How the values were obtained:
[1] = target: T1, Thialysine N-epsilon-acetyltransferase (Homo sapiens, UniProt Q96F10); assay: Drug level in human HepG2 cells assessed as SSAT2-mediated compound formation treated with TETA at 1 mM for 24 hrs; type: ADME, cell-based; conditions: hepg2, 24 h, 1000 µM
[2] = target: T2, Diamine acetyltransferase 1 (Homo sapiens, UniProt P21673); assay: Drug level in human HepG2 cells assessed as SSAT1-mediated compound formation treated with SpmTrien at 100 uM for 24 hrs; type: ADME, cell-based; conditions: hepg2, 24 h
Target sequence in this assay (P21673 whole entry): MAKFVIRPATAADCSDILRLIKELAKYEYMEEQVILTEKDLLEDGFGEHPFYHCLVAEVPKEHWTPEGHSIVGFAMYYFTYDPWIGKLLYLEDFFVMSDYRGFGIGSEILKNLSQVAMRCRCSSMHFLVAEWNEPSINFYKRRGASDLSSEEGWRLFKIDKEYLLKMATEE

HepG2 = assay: Drug metabolism in human HepG2 cells at 100 uM for 24 hrs in presence of SSAT1 shRNA; type: ADME, cell-based; conditions: hepg2, 24 h
In short: (§1)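 HepG2 cells were transduced with control, SSAT1 or SSAT2 shRNA lentiviral particles and stable clones selected with puromycin (5 µg/ml) for one week. Cells were plated overnight, then incubated 24 h with 1 mM TETA or 100 µM SpmTrien. Intracellular metabolites were measured. Means ± SD, n=3.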

[3] = target: T2, Diamine acetyltransferase 1; assay: Drug metabolism in human HepG2 cells assessed as SSAT1-mediated (N1-acetyl)-1,12-diamino-3,6,9-triazadodecane formation at 100 uM for 24 hrs in presence of SSAT2 shRNA; type: ADME, cell-based; conditions: hepg2, 24 h; in short: as §1
Target sequence in this assay (P21673 whole entry): as above

[4] = Drug metabolism in SSAT1-knockout mouse primary hepatocytes at 100 uM for 4 hrs; type: ADME, cell-based, Hepatocyte
In short: (§2)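 Hepatocytes from SSAT1-KO or wild-type mouse liver were isolated by collagenase perfusion and plated on collagen I in William's E with dexamethasone, FBS and insulin. They were reverse-transfected with control or SSAT2 siRNA (100 nM) for 2 d, then exposed to 1 mM TETA or 100 µM SpmTrien for 4 h. Intracellular metabolites were measured. Means ± SD, n=3.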

[5] = target: T3, Diamine acetyltransferase 1 (Mus musculus, UniProt P48026); assay: Drug metabolism in mouse primary hepatocytes assessed as SSAT1-mediated (N1-acetyl)-1,12-diamino-3,6,9-triazadodecane formation at 100 uM for 4 hrs in presence of SSAT2 siRNA; type: ADME, cell-based, Hepatocyte; in short: as §2
[6] = target: T2, Diamine acetyltransferase 1; assay: Drug metabolism in human HepG2 cells assessed as SSAT1-mediated (N1-acetyl)-spermidine formation at 100 uM for 24 hrs; type: ADME, cell-based; conditions: hepg2, 24 h
Target sequence in this assay (P21673 whole entry): as above

[7] = target: T2, Diamine acetyltransferase 1; assay: Drug metabolism in human HepG2 cells assessed as SSAT1-mediated (N1-acetyl)-spermine formation at 100 uM for 24 hrs; type: ADME, cell-based; conditions: hepg2, 24 h
Target sequence in this assay (P21673 whole entry): as above

[8] = target: T2, Diamine acetyltransferase 1; assay: Drug metabolism in human HepG2 cells assessed as SSAT1-mediated (N1-acetyl)-1,12-diamino-3,6,9-triazadodecane formation at 100 uM for 24 hrs; type: ADME, cell-based; conditions: hepg2, 24 h
Target sequence in this assay (P21673 whole entry): as above

[9] = target: T2, Diamine acetyltransferase 1; assay: Drug level in human HepG2 cells assessed as SSAT1-mediated compound formation treated with SpmTrien at 100 uM for 24 hrs pretreated with 50 uM DENSpm for 24 hrs; type: ADME, cell-based; conditions: hepg2, 24 h
In short: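 HepG2 cells were pretreated for 24 h with 50 µM DENSpm or medium alone, washed, then incubated for 24 h with 1 mM TETA or 100 µM SpmTrien. Intracellular metabolites were measured from cell lysates. Means ± SD, n=3.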
Target sequence in this assay (P21673 whole entry): as above

[10] = target: T2, Diamine acetyltransferase 1; assay: Drug level in human HepG2 cells assessed as SSAT1-mediated compound formation treated with SpmTrien at 100 uM for 24 hrs in presence of SSAT2 shRNA; type: ADME, cell-based; conditions: hepg2, 24 h; in short: as §1
[11] = target: T2, Diamine acetyltransferase 1; assay: Activity of human recombinant SSAT1 assessed as compound formation treated with 1 mM SpmTrien for 50 mins by HPLC analysis; type: ADME
In short: (§3)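 SpmTrien (1 mM) incubated with 50-100 ng human recombinant enzyme for 10-50 min at 37 °C in 100 mM Tris-HCl pH 7.8 containing 1 mM acetyl-CoA and 1 mM DTT. The reaction was stopped with sulphosalicylic acid containing diaminoheptane as internal standard, and acetylated products were quantified by HPLC.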

[12] = target: T1, Thialysine N-epsilon-acetyltransferase; assay: Activity of human recombinant SSAT2 assessed as compound formation treated with 1 mM SpmTrien for 50 mins by HPLC analysis; type: ADME; in short: as §3
[13] = target: T3, Diamine acetyltransferase 1; assay: Drug level in mouse primary hepatocytes assessed as SSAT1-mediated compound formation treated with 100 uM SpmTrien for 4 hrs in presence of SSAT2 siRNA; type: ADME, cell-based, Hepatocyte; in short: as §2
[14] = target: T2, Diamine acetyltransferase 1; assay: Drug level in human HepG2 cells assessed as SSAT1-mediated compound formation per ug DNA treated with Spm Trien at 100 uM for 24 hrs; type: ADME, cell-based; conditions: hepg2, 24 h
[15] = target: T3, Diamine acetyltransferase 1; assay: Drug level in mouse primary hepatocytes assessed as SSAT1-mediated compound formation per ug DNA treated with SpmTrien at 100 uM for 4 hrs
[16] = target: T1, Thialysine N-epsilon-acetyltransferase; assay: Drug level in human HepG2 cells assessed as SSAT2-mediated compound formation treated with TETA at 1 mM for 24 hrs in presence of SSAT1 shRNA; type: ADME, cell-based; conditions: hepg2, 24 h, 1000 µM; in short: as §1
[17] = target: T1, Thialysine N-epsilon-acetyltransferase; assay: Drug level in human HepG2 cells assessed as SSAT2-mediated compound formation per ug DNA treated with TETA at 1 mM for 24 hrs; type: ADME, cell-based; conditions: hepg2, 24 h, 1000 µM
[18] = target: Thialysine N-epsilon-acetyltransferase (Mus musculus, UniProt Q6P8J2); assay: Drug level in mouse primary hepatocytes assessed as SSAT2-mediated compound formation per ug DNA treated with TETA at 1 mM for 4 hrs; conditions: 1000 µM
[19] = target: T2, Diamine acetyltransferase 1; assay: Drug level in human HepG2 cells assessed as SSAT1-mediated compound formation treated with TETA at 1 mM for 24 hrs pretreated with 50 uM DENSpm for 24 hrs; conditions: hepg2, 24 h, 1000 µM
Target sequence in this assay (P21673 whole entry, looked up): as the sequence (P21673 whole entry) above

T3 sequence (P48026 whole entry): as the sequence (P21673 whole entry) above, with V5K, A12S, E32D, L42Q, R119K, T169A counted along it
T1 sequence (Q96F10 whole entry): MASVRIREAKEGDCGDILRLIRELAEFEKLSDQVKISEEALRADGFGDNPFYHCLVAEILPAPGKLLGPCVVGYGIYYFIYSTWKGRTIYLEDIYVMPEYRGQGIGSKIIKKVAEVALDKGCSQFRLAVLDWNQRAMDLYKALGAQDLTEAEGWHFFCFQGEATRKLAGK
Thialysine N-epsilon-acetyltransferase (Mus musculus, UniProt Q6P8J2), sequence (Q6P8J2 whole entry): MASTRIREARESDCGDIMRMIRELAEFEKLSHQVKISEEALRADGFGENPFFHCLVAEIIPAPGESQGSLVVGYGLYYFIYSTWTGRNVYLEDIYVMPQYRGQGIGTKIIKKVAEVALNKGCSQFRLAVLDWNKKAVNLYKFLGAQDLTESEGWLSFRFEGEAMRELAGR

- Drug metabolism [1]: metabolite_detected
- Drug metabolism [2]: metabolite_detected
Compound: CC(=O)NCCCNCCCCNCCCN

- Drug metabolism [1]: metabolite_detected
- Drug metabolism [2]: metabolite_detected
Compound: CC(=O)NCCCNCCCCN

- Drug metabolism (HepG2): metabolite_not_detected
- Drug metabolism [3]: metabolite_detected
- Drug metabolism [4]: metabolite_not_detected
- Drug metabolism [5]: metabolite_detected
- Drug metabolism [6]: metabolite_detected
- Drug metabolism [7]: metabolite_detected
- Drug metabolism [8]: metabolite_detected
Compound: NCCCNCCNCCNCCN

- Drug metabolism [9]: metabolite_detected
- Drug metabolism [10]: metabolite_detected
- Drug metabolism [11]: 12.8 nmol
- Drug metabolism [12]: 0.65 nmol
- Drug metabolism [13]: metabolite_detected
- Drug metabolism [2]: metabolite_detected
- Drug metabolism [14]: 0.8 pmol/h
- Drug metabolism [15]: 3.4 pmol/h
Compound: CC(=O)NCCNCCNCCNCCCN

- Drug metabolism [9]: metabolite_detected
- Drug metabolism [11]: 4.2 nmol
- Drug metabolism [12]: 1.1 nmol
Compound: CC(=O)NCCCNCCNCCNCCN

- Drug metabolism [16]: metabolite_detected
- Drug metabolism [1]: metabolite_detected
- Drug metabolism [17]: 10 pmol/h
- Drug metabolism [18]: 40 pmol/h
- Drug metabolism [19]: metabolite_detected
Compound: CC(=O)NCCNCCNCCN
